Measurements as given in ChEMBL document CHEMBL3352548, “Small-molecule suppression of β-lactam resistance in multidrug-resistant gram-negative pathogens” (J Med Chem, 2014).
In brackets after ≈: the same amount, converted by molar mass. Activity calls are given as the source filed them. The calls are words filed in the database; no cut-off is given here.

Legend:
Pseudomonas aeruginosa [1] = experiment: Antibacterial activity against Pseudomonas aeruginosa PA53 assessed as fold reduction in meropenem MIC at 30 uM after 16 hrs by microdilution method; assay type: functional
Method in brief: (§1)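 MIC of each compound alone was determined first. Antibiotic MICs (imipenem or meropenem for A. baumannii; ceftazidime or meropenem for P. aeruginosa) were then measured with compound at fixed sub-MIC concentrations. Fold reduction is MIC without compound divided by MIC with compound.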

Acinetobacter baumannii [2] = experiment: Antibacterial activity against Acinetobacter baumannii ATCC BAA-1605 assessed as fold reduction in meropenem MIC at 30 uM after 16 hrs by microdilution method; assay type: functional; method in brief: as §1
Acinetobacter baumannii [3] = experiment: Antibacterial activity against Acinetobacter baumannii ATCC BAA-1605 assessed as complete inhibition of bacterial growth after 16 hrs by microdilution method; assay type: functional; settings: ATCC BAA-1605, 16 h; method in brief: as §1
Acinetobacter baumannii [4] = experiment: Antibacterial activity against Acinetobacter baumannii ATCC BAA-1605 assessed as fold reduction in meropenem MIC at 60 uM after 16 hrs by microdilution method; assay type: functional; method in brief: as §1
Pseudomonas aeruginosa [5] = experiment: Antibacterial activity against Pseudomonas aeruginosa PA53 assessed as fold reduction in meropenem MIC at 60 uM after 16 hrs by microdilution method; assay type: functional; method in brief: as §1
Acinetobacter baumannii [6] = experiment: Antibacterial activity against Acinetobacter baumannii ATCC BAA-1605 assessed as fold reduction in imipenem MIC at 60 uM after 16 hrs by microdilution method; assay type: functional; method in brief: as §1
Pseudomonas aeruginosa [7] = experiment: Antibacterial activity against Pseudomonas aeruginosa PA53 assessed as complete inhibition of bacterial growth after 16 hrs by microdilution method; assay type: functional; settings: PA53, 16 h; method in brief: as §1
Pseudomonas aeruginosa [8] = experiment: Antibacterial activity against Pseudomonas aeruginosa PA53 assessed as fold reduction in ceftazidime MIC at 60 uM after 16 hrs by microdilution method; assay type: functional; method in brief: as §1
Acinetobacter baumannii [9] = experiment: Antibacterial activity against Acinetobacter baumannii ATCC BAA-1605 assessed as fold reduction in imipenem MIC at 30 uM after 16 hrs by microdilution method; assay type: functional; method in brief: as §1
Acinetobacter baumannii [10] = experiment: Antibacterial activity against Acinetobacter baumannii ATCC BAA-1605 assessed as reduction in meropenem MIC at 60 uM after 6 hrs by time kill assay; assay type: functional
Pseudomonas aeruginosa [11] = experiment: Antibacterial activity against Pseudomonas aeruginosa PA53 assessed as reduction in CFU at 60 uM after 6 hrs by time kill assay; assay type: functional
Method in brief: (§2)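 Time-kill: cultures were grown at 37 °C with shaking with compound (15 μM for BAA-1605, 60 μM for PA53), meropenem (1–32 μg/mL for BAA-1605, 1–64 μg/mL for PA53), or both. Samples taken at 2, 4, 6, 8 and 24 h were serially diluted in CAMHB, plated on nutrient agar, incubated overnight at 37 °C, and colonies counted.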

Pseudomonas aeruginosa [12] = experiment: Antibacterial activity against Pseudomonas aeruginosa PA53 assessed as reduction in meropenem MIC at 60 uM after 6 hrs by time kill assay; assay type: functional, organism-based
Acinetobacter baumannii [13] = experiment: Antibacterial activity against Acinetobacter baumannii ATCC BAA-1605 assessed as reduction in CFU at 60 uM after 6 hrs by time kill assay; assay type: functional, organism-based
Pseudomonas aeruginosa [14] = experiment: Antibacterial activity against Pseudomonas aeruginosa PA53 assessed as fold reduction in meropenem MIC at 15 uM after 16 hrs by microdilution method; assay type: functional; method in brief: as §1
Pseudomonas aeruginosa [15] = experiment: Antibacterial activity against Pseudomonas aeruginosa PA53 assessed as fold reduction in ceftazidime MIC at 15 uM after 16 hrs by microdilution method; assay type: functional; method in brief: as §1
Acinetobacter baumannii [16] = experiment: Antibacterial activity against Acinetobacter baumannii ATCC BAA-1605 assessed as fold reduction in meropenem MIC at 7.5 uM after 16 hrs by microdilution method; assay type: functional; method in brief: as §1
Acinetobacter baumannii [17] = experiment: Antibacterial activity against Acinetobacter baumannii ATCC BAA-1605 assessed as fold reduction in imipenem MIC at 7.5 uM after 16 hrs by microdilution method; assay type: functional; method in brief: as §1
Acinetobacter baumannii [18] = experiment: Antibacterial activity against Acinetobacter baumannii ATCC BAA-1605 assessed as fold reduction in meropenem MIC at 15 uM after 16 hrs by microdilution method; assay type: functional; method in brief: as §1
Acinetobacter baumannii [19] = experiment: Antibacterial activity against Acinetobacter baumannii ATCC BAA-1605 assessed as fold reduction in imipenem MIC at 15 uM after 16 hrs by microdilution method; assay type: functional; method in brief: as §1
Pseudomonas aeruginosa [20] = experiment: Antibacterial activity against Pseudomonas aeruginosa PA53 assessed as fold reduction in ceftazidime MIC at 30 uM after 16 hrs by microdilution method; assay type: functional; method in brief: as §1
Pseudomonas aeruginosa [21] = experiment: Antibacterial activity against Pseudomonas aeruginosa PA53 assessed as reduction in CFU at 1 ug/ml after 6 hrs by time kill assay; assay type: functional; method in brief: as §2
Pseudomonas aeruginosa [22] = experiment: Antibacterial activity against Pseudomonas aeruginosa PA53 assessed as reduction in CFU at 4 ug/ml after 6 hrs by time kill assay; assay type: functional; method in brief: as §2
Acinetobacter baumannii [23] = experiment: Antibacterial activity against Acinetobacter baumannii ATCC BAA-1605 assessed as reduction in CFU at 1 ug/ml after 6 hrs by time kill assay; assay type: functional; method in brief: as §2
Acinetobacter baumannii [24] = experiment: Antibacterial activity against Acinetobacter baumannii ATCC BAA-1605 assessed as reduction in CFU at 4 ug/ml after 6 hrs by time kill assay; assay type: functional; method in brief: as §2

| SMILES | MIC (Acinetobacter baumannii [3]) | fold change (FC) (Acinetobacter baumannii [4]) | fold change (FC) (Pseudomonas aeruginosa [5]) | MIC (Pseudomonas aeruginosa [7]) | fold change (FC) (Pseudomonas aeruginosa [8]) | other results |
| --- | --- | --- | --- | --- | --- | --- |
| Cl.Nc1ncc(-c2ccc(NC(=O)c3ccc(Cl)c(Cl)c3)cc2)[nH]1 |  |  |  |  |  | fold change (FC) (Pseudomonas aeruginosa [1]): 1; fold change (FC) (Acinetobacter baumannii [2]): 64 |
| CCCCCCC(=O)Nc1ccc(-c2cnc(N)[nH]2)cc1 | 200 µM |  |  |  |  |  |
| C[C@@H](O)[C@H]1C(=O)N2C(C(=O)O)=C(SCCNC=N)C[C@H]12 [IMIPENEM ANHYDROUS] | 16 µg/mL |  |  |  |  |  |
| Cl.Nc1ncc(-c2ccc(NC(=O)c3cc(I)c(I)c(I)c3)cc2)[nH]1 |  | 2 | 1 |  |  |  |
| Nc1ncc(-c2ccc(NC(=O)/C=C/c3ccccc3)cc2)[nH]1 | 100 µM |  |  |  |  |  |
| Cl.Nc1nc(-c2ccc(NC(=O)c3ccc(Br)cc3)cc2)c[nH]1 | > 200 µM | 16 | 2 | > 200 µM | 1 | fold change (FC) (Acinetobacter baumannii [6]): 8 |
| Cl.Nc1nc(-c2ccc(NC(=O)c3cc(F)c(F)c(F)c3)cc2)c[nH]1 | 100 µM |  | 2 | 200 µM | 1 | fold change (FC) (Acinetobacter baumannii [9]): 8; fold change (FC) (Acinetobacter baumannii [2]): 8 |
| CCCCCC(=O)Nc1cccc(-c2c[nH]c(N)n2)c1 | 100 µM |  |  |  |  |  |
| Cl.Nc1ncc(-c2ccc(NC(=O)c3cccc(Cl)c3Cl)cc2)[nH]1 |  | 2 | 1 |  |  | fold change (FC) (Acinetobacter baumannii [10]): 2; Activity (Pseudomonas aeruginosa [11]): inactive; Activity (Pseudomonas aeruginosa [12]): inactive; Activity (Acinetobacter baumannii [13]): inactive |
| Cl.Nc1ncc(-c2ccc(NC(=O)c3ccc(Br)cc3F)cc2)[nH]1 |  | 2 | 1 |  |  |  |
| Cl.Nc1ncc(-c2ccc(NC(=O)c3ccc(I)cc3)cc2)[nH]1 |  | 2 | 1 |  |  |  |
| Cl.Nc1nc(-c2ccc(NC(=O)c3ccc(C(F)(F)F)c(F)c3)cc2)c[nH]1 | 25 µM |  |  | 50 µM |  | fold change (FC) (Pseudomonas aeruginosa [14]): 4; fold change (FC) (Pseudomonas aeruginosa [15]): 8; fold change (FC) (Acinetobacter baumannii [16]): 4; fold change (FC) (Acinetobacter baumannii [17]): 2 |
| Cl.Nc1nc(-c2ccc(NC(=O)c3ccccc3F)cc2)c[nH]1 | > 200 µM | 2 | 2 | > 200 µM | 1 | fold change (FC) (Acinetobacter baumannii [6]): 1 |
| Cl.Nc1nc(-c2ccc(NC(=O)c3c(F)c(F)c(F)c(F)c3F)cc2)c[nH]1 | > 200 µM | 2 | 2 | > 200 µM | 1 | fold change (FC) (Acinetobacter baumannii [6]): 1 |
| Cl.Nc1nc(-c2ccc(NC(=O)c3ccc(C(F)(F)F)cc3)cc2)c[nH]1 | 50 µM |  |  | 100 µM |  | fold change (FC) (Acinetobacter baumannii [18]): 4; fold change (FC) (Acinetobacter baumannii [19]): 4; fold change (FC) (Pseudomonas aeruginosa [20]): 8; fold change (FC) (Pseudomonas aeruginosa [1]): 8 |
| CCCCCCc1ccc(-c2c[nH]c(N)n2)cc1 | 100 µM |  |  |  |  |  |
| Cl.Nc1ncc(-c2ccc(NC(=O)c3ccc(Cl)cc3Cl)cc2)[nH]1 |  | 4 | 1 |  |  |  |
| Nc1ncc(-c2ccc(NC(=O)c3cc(F)cc(F)c3)cc2)[nH]1 | 200 µM | 16 |  | 100 µM (≈ 31.4 µg/mL) |  | fold change (FC) (Acinetobacter baumannii [6]): 8; fold change (FC) (Pseudomonas aeruginosa [20]): 1; fold change (FC) (Pseudomonas aeruginosa [1]): 2 |
| Cl.Nc1ncc(-c2ccc(NC(=O)c3cccc(I)c3)cc2)[nH]1 |  | 8 | 1 |  |  |  |
| C[C@@H](O)[C@H]1C(=O)N2C(C(=O)O)=C(S[C@@H]3CN[C@H](C(=O)N(C)C)C3)[C@H](C)[C@H]12 [MEROPENEM] | 32 µg/mL |  |  |  |  | fold change (FC) (Pseudomonas aeruginosa [21]): 0.2; fold change (FC) (Pseudomonas aeruginosa [22]): 0.2; fold change (FC) (Acinetobacter baumannii [23]): <0.1; fold change (FC) (Acinetobacter baumannii [24]): <0.1 |
| Cl.Nc1nc(-c2ccc(NC(=O)c3ccc(Cl)cc3)cc2)c[nH]1 | > 200 µM | 8 | 2 | > 200 µM | 1 | fold change (FC) (Acinetobacter baumannii [6]): 4 |
| Cl.Nc1nc(-c2ccc(NC(=O)c3ccc(F)cc3)cc2)c[nH]1 | > 200 µM | 4 | 2 | 200 µM | 1 | fold change (FC) (Acinetobacter baumannii [6]): 2 |
| Cl.Nc1nc(-c2ccc(NC(=O)c3c(Cl)cc(Cl)cc3Cl)cc2)c[nH]1 | 100 µM |  | 4 | 200 µM | 1 | fold change (FC) (Acinetobacter baumannii [9]): 1; fold change (FC) (Acinetobacter baumannii [2]): 4 |
| Cl.Nc1ncc(-c2ccc(NC(=O)c3ccc(F)c(Cl)c3)cc2)[nH]1 |  |  |  |  |  | fold change (FC) (Pseudomonas aeruginosa [14]): 1; fold change (FC) (Acinetobacter baumannii [2]): 4 |
| Cl.Nc1nc(-c2ccc(NC(=O)c3cccc(F)c3)cc2)c[nH]1 | > 200 µM | 4 | 2 | 200 µM | 1 | fold change (FC) (Acinetobacter baumannii [6]): 2 |
| Cl.Nc1ncc(-c2ccc(NC(=O)c3cc(Br)cc(Br)c3)cc2)[nH]1 |  |  | 1 |  |  | fold change (FC) (Acinetobacter baumannii [2]): 4 |
| Cl.Nc1nc(-c2ccc(NC(=O)c3cccc(Br)c3)cc2)c[nH]1 | > 200 µM | 16 | 4 | > 200 µM | 16 | fold change (FC) (Acinetobacter baumannii [6]): 8 |
| CCCCCc1ccc(C(=O)Nc2ccc(-c3cnc(N)[nH]3)cc2)cc1 | 200 µM |  |  |  |  |  |
